# p97 ATPase inh: blocks human p97 ATPase activity; AID 1481; P55072; inhibition, % at 8 µM; recombinant p97 ATPase, Kinase-Glo ATP luminescence, 3 h; 0.42% of 220,000 active; in the data active = inhibition above about 15%;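 note: 0% = DMSO vehicle and 100% = wells lacking enzyme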
# TNF death inh: TNF-alpha cell death inhibition in Jurkat FADD-/- cells; Jurkat FADD-/- TNF necroptosis rescue, ATP luminescence, 24 h; 0 = TNF only, 100 = no-TNF cells; activation (protection from cell death), % at 10 µM; 0.068% of 220,000 active;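 active = activation, meaning protection from cell death, of at least 50% relative to plate controls; inactive = activation below 50%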;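 note: necroptosis triggered by 40 ng/mL TNF-alpha added together with compound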
# Wee1 degr inh: inhibitors of human Wee1 degradation; 1.2% of 220,000 active; HeLa Luc-Wee1K328M stability, luciferase luminescence; 100% = proteasome inhibitor MG132 effect; reporter increase, % at 5 µM; P30291;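 active = activation above the mean of all tested compounds plus 3 SD, set per screening run, cut at about 8.8% in these data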;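 note: cells exposed to compound for 20 h before luminescence read; 0% = DMSO alone and 100% = MG132 at 30 µM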
# RBBP9 inh: inhibitors of human serine hydrolase RBBP9 | inhibition, % at 7.94 µM | recombinant RBBP9, FP-Rh probe fluorescence polarization | 0.2% of 220,000 active | AID 1515 | O75884;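 active = inhibition above the campaign mean of all tested compounds plus 3 SD, cut at about 14% in these data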;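 note: plate controls were DMSO wells with RBBP9 for no effect and wells lacking RBBP9 protein for full effect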
# Target sequence (O75884 whole entry, looked up): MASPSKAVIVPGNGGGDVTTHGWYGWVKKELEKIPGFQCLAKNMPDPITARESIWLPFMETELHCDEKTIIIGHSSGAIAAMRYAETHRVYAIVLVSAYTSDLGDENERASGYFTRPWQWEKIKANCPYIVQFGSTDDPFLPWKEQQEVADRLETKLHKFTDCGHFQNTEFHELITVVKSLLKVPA
#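 system = RBBP9 protein | input = RBBP9 at 2.5 µM in dispensed solution, before mixing | measured by = fluorescence polarization (mP), excitation 525 nm, emission 598 nm | incubation = enzyme-compound preincubation 30 min, then probe labeling 45 min, 25 °C | buffer or medium = Tris-NaCl-Pluronic buffer, pH 8.0 | compound = single dose 7.94 µM | also added = FP-Rh probe, 375 nM dispensing solution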
# L929 necroptosis: blocks zVAD induced death of L929 cells; L929 zVAD necroptosis rescue, ATP luminescence, 24 h; with zVAD 60 µM; viability rescue, % at 10 µM; 0.38% of 220,000 active; AID 1377;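 active = activation, scaled between plate controls, above about 75%, limit read from the data; inactive = activation under that limit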;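 note: 0% = zVAD with DMSO and 100% = DMSO alone without zVAD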
# M18AAP inhibitor: PfM18AAP enzyme inhibition. AID 1822. inhibition, % at 7.35 µM. recombinant PfM18AAP, H-Glu-NHMec fluorogenic cleavage. 1.2% of 290,000 active;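 active = inhibition above the campaign mean inhibition over all tested compounds plus 3 SD, cut at about 28% in these data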;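 note: 0% = plate median of test compound wells and 100% = 2 mM ZnCl2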
# Wee1 stab conf: confirmation of human Wee1 degradation inhibitors; shares compounds with Wee1 degr inh; HeLa Luc-Wee1K328M degradation, luminescence; vehicle 0%, proteasome-blocked wells 100%; activation, % at 5 µM; 4% of 1,100 active; in the data active = activation above about 8.9%
# Numbers without * were called inactive; x = no result shown. The list is not random: actives were taken first. Their share in the collection is about 2.7%.
SMILES,p97 ATPase inh,TNF death inh,Wee1 degr inh,RBBP9 inh,L929 necroptosis,M18AAP inhibitor,Wee1 stab conf
CC(=O)NC1=NN(C(C)=O)C(c2ccc(C(C)C)cc2)S1 (centres undefined),-8.1,-0.3,24.1*,-8.6,0.6,-4.3,0.9
Cc1nc(-c2ccccc2)sc1-c1ccnn1C,-1.2,-1.1,17.5*,-7.2,1.5,-7.2,4.9
CCCc1ccc(-c2cc(C(=O)NN3CCOCC3)c3ccccc3n2)cc1,-1.4,-7.6,0.2,-3.3,0.0,-7.3,x
c1ccc(N/N=C(\Cc2nc3ccccc3[nH]2)c2ccccc2)cc1,1.2,0.1,-0.1,-5.3,-0.1,3.0,x
N#Cc1cnc(SCCc2ccccc2)nc1N,6.6,-0.2,27.7*,-4.2,0.4,4.6,2.3
COC(=O)Nc1ccc2c(c1)ncn2C1CCCCC1,-3.2,0.6,4.9,-8.7,59.4,1.3,x
O=C(CS(=O)(=O)c1ccccc1)N1CCc2ccccc21,0.1,-0.1,12.2*,9.8,1.0,0.8,1.8
Cc1ccc(Cl)cc1-n1c(=O)cc(N2CCN(C(=O)c3ccco3)CC2)[nH]c1=O,1.8,-1.3,14.1*,-4.3,0.1,1.1,-0.7
CCOC(=O)C1=C(C)NC(=S)NC1/C=C/c1ccccc1 (centres undefined),4.6,-4.8,16.0*,-2.7,1.5,4.0,4.6
COCc1cc(C)nc(NC2CC(C)(C)NC(C)(C)C2)c1C#N,x,x,x,x,x,3.3,x
Cc1nc2n(n1)C(O)c1cc([N+](=O)[O-])ccc1S2 (centres undefined),3.8,-0.5,0.6,-7.1,0.2,18.4,x
COc1ccc(-c2nnc(SCC(=O)N/N=C/c3ccccc3C(=O)O)n2-c2ccc(Cl)cc2)cc1,1.9,2.5,12.3*,4.4,0.2,-1.3,1.4
CCOc1ccccc1NC(=O)Nc1cccc(C(C)=O)c1,-3.4,-0.9,15.0*,-7.3,1.0,3.9,2.0
OCCN(CCO)c1ncnc2c1sc1nc(N3CCOCC3)c3c(c12)CCCC3,-4.0,-5.6,13.9*,-9.6,0.0,-2.1,1.3
C=CCNC(=O)/C(C#N)=C/c1ccccc1Cl,1.5,-3.0,-1.1,-0.5,0.9,-6.6,x
CN(C)c1ccc(P(=O)(OC2CCCCC2)C(O)c2cccnc2)cc1 (centres undefined),4.2,-2.2,12.5*,-3.8,0.3,-0.1,3.9
Cc1cc(C)nc(NS(=O)(=O)c2ccc(N/C=C/C(=O)c3ccc(Cl)cc3)cc2)n1,2.4,1.9,13.5*,1.9,1.4,0.2,0.1
O=[N+]([O-])c1cccn2cc(-c3ccc(Br)cc3)nc12,2.5,-6.0,9.8*,0.0,0.8,-1.2,x
FC(F)(F)c1cc(-c2cccs2)nc2nc(N3CCOCC3)sc12,1.1,-1.0,12.2*,-13.7,1.7,1.8,-0.7
CCCCN(C(=O)c1ccc2c(c1)OCO2)c1ccccc1,3.2,-0.4,13.8*,2.2,-0.3,-3.2,-0.2
Cc1ccccc1CNCc1cccnc1,1.7,-0.4,-0.2,4.0,-0.5,-0.3,x
COc1ccc(OC)c(S(=O)(=O)Nc2ccc3[nH]c(=O)[nH]c3c2)c1,x,x,x,x,x,2.0,x
COc1ccc2nc(Nc3nc(C)c(C(C)=O)s3)sc2c1,1.6,-0.2,11.7*,-3.0,55.3,4.0,5.4
CCOc1ccccc1NC(=O)Nc1cccc(NC(C)=O)c1,8.5,3.0,1.7,-1.5,2.1,-1.1,x
CSc1ccc(-c2nnn(CC(=O)NCc3ccccc3)n2)cc1,4.4,-3.0,-0.6,-5.1,-0.2,1.6,x
SMILES,p97 ATPase inh,TNF death inh,Wee1 degr inh,RBBP9 inh,L929 necroptosis,M18AAP inhibitor,Wee1 stab conf
Cc1ccccc1NC(=O)CN1C(=O)N/C(=C\c2ccccc2OCc2ccc(C(=O)O)cc2)C1=O,x,x,x,x,x,-0.9,x
Cc1ccc(O)c(NC(=O)c2cc([N+](=O)[O-])ccc2Cl)c1,2.5,-4.2,11.0*,1.8,16.0,3.2,3.5
CN1CCN(C(=O)C2CC(c3c(F)cccc3Cl)=NO2)CC1 (centres undefined),6.1,-1.1,12.9*,-4.1,0.5,-5.7,-1.3
CC(C)c1ccc(NC(=O)c2ccccc2NC(=O)C2CCCCC2C(=O)O)cc1 (centres undefined),x,x,x,x,x,-2.6,x
Cc1ccc(/C=C/C(=O)OCc2nc(N)nc(Nc3ccccc3C)n2)o1,4.5,0.2,12.9*,-9.9,7.3,-3.2,-2.1
O=C(Nc1ccc(F)cc1F)c1csc(-c2cccs2)n1,-5.6,-0.4,11.0*,-5.8,-0.3,-7.1,3.1
Cc1ccc2oc(/N=C(\N)NC(=O)C(C)(C)C)nc2c1,-5.7,-0.3,-4.6,-6.9,0.4,0.4,x
O=C(/C=C\c1ccccc1OC(=O)c1ccccc1F)c1cc2ccccc2o1,3.0,-0.9,-0.4,2.2,1.5,8.8,x
Nc1ccccc1SCc1cn2ccccc2n1,3.1,0.3,-0.5,1.7,x,-6.0,x
O=C(NCC1CCCO1)c1cc2cc(Cl)ccc2[nH]1 (centres undefined),x,x,x,x,x,6.8,x
CN(C)S(=O)(=O)c1cccc(NC(=O)CNCC2CCCCC2)c1,-1.1,2.5,12.0*,-8.8,2.3,-1.6,0.6
Cc1cc(Br)ccc1N=C1NC(=O)CS1,x,x,x,x,x,29.6*,x
O=C(CCl)N(C1CCCC1)C1CCS(=O)(=O)C1 (centres undefined),x,x,x,x,x,-6.6,x
Cc1ccn2cc(CNS(=O)(=O)c3cccs3)nc2c1,2.9,4.2,13.2*,2.1,0.8,-2.3,-1.4
Cc1cc(C)n(-c2ccc(C(=O)Nc3nc4ccccc4s3)cc2)n1,1.4,-1.8,-1.1,-4.0,0.6,1.8,x
CCCc1nc(SCC(=O)NCC2CCCO2)c2c(=O)n(C)c(=O)n(C)c2n1 (centres undefined),x,x,x,x,x,-1.4,x
Cc1ccc(O)c(N/C=C/C(=O)c2ccc(F)cc2)c1,x,x,x,x,x,28.4*,x
O=C1CC(c2ccccc2)CC(O)=C1C=Nc1cccc(Cl)c1 (centres undefined),3.3,-6.5,9.6*,-3.0,-0.6,0.7,x
Cc1ccc(O)c(NC(=O)C2CC(c3c(F)cccc3Cl)=NO2)c1 (centres undefined),5.0,-23.5,1.7,-9.4,-0.1,5.0,x
Cc1ccc2nc(N3CC(=O)Nc4ccccc43)nc(-c3ccccc3)c2c1,1.4,1.2,9.6*,-1.6,-0.6,3.9,x
COc1ccc(/C=N/NC(=O)c2ccc3ccccc3c2)cc1OS(=O)(=O)c1ccc(NC(C)=O)cc1,2.0,-17.2,14.4*,-47.0,0.6,-3.2,13.0*

# Screens as filed in PubChem.
